Consider five molecules from ChEMBL document CHEMBL4425110, “ICI 56,780 Optimization: Structure-Activity Relationship Studies of 7-(2-Phenoxyethoxy)-4(1H)-quinolones with Antimalarial Activity” (J Med Chem, 2016).

Active and inactive are the calls of the source. The calls are words filed in the database; no cut-off is given here.

The nature of data set [1]: Liver blood index, ratio of EC50 for Plasmodium falciparum W2 to EC50 for Plasmodium berghei. The data set is classed as functional. In a few lines:
(§1)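 Liver-stage EC50 measured in vitro against P. berghei. Liver blood index is the blood-stage EC50 divided by the P. berghei EC50, using either W2 or TM90-C2B as the blood-stage strain.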

For data set [2], the system named is Plasmodium falciparum. The experiment in a line: Antimalarial activity against Plasmodium falciparum TM90-C2B. The format is functional, organism-based.
Data set [3] has as its system Plasmodium falciparum. The experiment in a line: Antimalarial activity against Plasmodium falciparum W2. The format is functional, organism-based.
Data set [4] deals with Plasmodium falciparum. The experiment in a line: Resistance index, ratio of EC50 for Plasmodium falciparum TM90-C2B to EC50 for Plasmodium falciparum W2. The data set is classed as functional.
Data set [5] has as its system Plasmodium berghei. The experiment in a line: Antimalarial activity against Plasmodium berghei. The format is functional, organism-based. The method, boiled down: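 In vitro liver-stage (exoerythrocytic) assay against P. berghei; the value is the EC50 (nM).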
Data set [6] concerns Plasmodium berghei. As to the kind of experiment: Antimalarial activity against Plasmodium berghei infected in mouse assessed as inhibition of parasitemia at 50 mg/kg, po administered as single dose measured on day 6 post drug exposure relative to untreated control. The data set is classed as functional. The settings on record: 144 h. The method, boiled down:
(§2)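 Two infected mice per compound were each given a single oral dose of 50 mg/kg, suspended in PEG400, on day 1 post-exposure. Parasitemia was assessed on days 3 and 6 post-exposure.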

Data set [7] deals with J774. As to the kind of experiment: Cytotoxicity against mouse J774 cells. The format is cell-based.
Data set [8] has as its system Plasmodium berghei. As to the kind of experiment: Antimalarial activity against Plasmodium berghei infected in mouse assessed as inhibition of parasitemia at 50 mg/kg, po administered as single dose measured on day 3 post drug exposure relative to untreated control. The data set is classed as functional. The settings on record: 72 h. In a few lines:
as §2

The nature of data set [9]: Liver blood index, ratio of EC50 for Plasmodium falciparum TM90-C2B to EC50 for Plasmodium berghei. The format is functional. In a few lines:
as §1

Data set [10] in a line: Solubility in pH 6.5 buffer by HPLC based UV spectroscopy. The format is physicochemical.
Data set [11] has as its system Plasmodium berghei. The experiment in a line: Antimalarial activity against GFP expressing Plasmodium berghei infected in mouse assessed as inhibition of parasitemia at 10 mg/kg, po administered on days 3, 4 and 5 and measured on day 6 post drug exposure by Giemsa staining based modified Thompson test. The data set is classed as functional. The settings on record: 144 h.

For data set [12], the system named is Plasmodium berghei. As to the kind of experiment: Antimalarial activity against GFP expressing Plasmodium berghei infected in mouse assessed as average time for mouse death at 10 mg/kg, po administered on days 3, 4 and 5 and measured on day 6 post drug exposure by Giemsa staining based modified Thompson test. The format is functional.
For data set [13], the system named is Plasmodium berghei. The experiment in a line: Antimalarial activity against GFP expressing Plasmodium berghei infected in mouse assessed as inhibition of parasitemia at 10 mg/kg, po administered on days 3, 4 and 5 and measured on day 13 post drug exposure by Giemsa staining based modified Thompson test. The format is functional, organism-based.

For `CCCCc1cc2c(=O)c(C(=O)NCCO)c[nH]c2cc1OCCOc1ccccc1`, the Ratio EC50 in data set [1] was determined as 19.8; in [4] it was 23.3; in data set [9], 460. Further, the EC50 (in general, the concentration giving half of the maximal effect) in data set [2] is 5890 nM; in data set [3] it was 253 nM; in [5] it was 12.8 nM; in data set [7] it was over 20000 nM. Also, the inhibition in vivo (in general, the share of the control response that was lost under treatment) at 50 mg/kg in data set [6] was under 1%; in [8], 40%. Further, the solubility (commonly the dissolved amount per volume that the medium holds) in data set [10] was over 20 µM.

For `CCCCc1cc2c(=O)c(C(=O)OC)c[nH]c2cc1OCCOc1ccccc1`, the results for the Ratio EC50 in data set [1], in [4] and in [9] were 0.75, 202 and 152, respectively. The EC50 is 7.89 nM in data set [2], 0.039 nM in data set [3], 0.052 nM in [5] and over 20000 nM in data set [7]. Moreover, the inhibition in vivo at 10 mg/kg in [11] was under 1%. In addition, the Time in data set [12] is 13 days. Besides, the results for the inhibition in vivo at 50 mg/kg in data set [6] and in data set [8] were 49% and 76.9%, respectively.

For the molecule `O=C1C(O)=C([C@H]2CC[C@H](c3ccc(Cl)cc3)CC2)C(=O)c2ccccc21` [ATOVAQUONE], the Time in data set [12] worked out at 30 days.

For the molecule `CCCCc1cc2c(=O)c(Br)c(C)[nH]c2cc1OCCOc1ccccc1`, the Ratio EC50 in data set [1] was 1.23; in data set [4], 4.69; in data set [9], 5.75. For the same molecule, the result in data set [13] was inactive. In addition, the EC50 is 12.2 nM in data set [2], 2.6 nM in data set [3], 2.12 nM in [5] and over 10000 nM in [7]. Besides, the inhibition in vivo at 10 mg/kg in data set [11] was determined as 61%. For the same molecule, the Time in data set [12] came out at 13 days. For the same molecule, the inhibition in vivo at 50 mg/kg was found to be 49.5% in data set [6] and 100% in data set [8].

Turning to `COC(=O)c1c[nH]c2ccc(OCCc3ccccc3)cc2c1=O`, the Ratio EC50 was 3.53 in data set [1], 124 in [4] and 438 in data set [9]. Further, the EC50 was 3050 nM in data set [2], 24.6 nM in data set [3], 6.97 nM in [5] and 2200 nM in data set [7]. Also, the values for the inhibition in vivo at 50 mg/kg in [6] and in data set [8] were under 1% and 7.69%, respectively.
